{"source": "ChEMBL document CHEMBL5344470", "about": "“Probing the Use of Triphenyl Phosphonium Cation for Mitochondrial Nucleoside Delivery” (ACS Med Chem Lett, 2024)", "key": {"[1]": {"experiment": "Drug concentration in living human MCF7 cells at 10 uM incubated for 24 hrs by flow cytometry analysis", "assay_type": "ADME, cell-based", "conditions": "mcf7, 24 h; call rule not given here", "in_short": "(§1)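 Living MCF-7 cells incubated 24 h with test compounds at different concentrations; fluorescein-labelled compound uptake quantified by flow cytometry as percentage internalization; mean ± SEM of three independent experiments.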"}, "[2]": {"experiment": "Stability of compound in culture media assessed as compound hydrolysis by measuring half life at 50 uM by HPLC analysis", "assay_type": "physicochemical", "in_short": "(§2)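 Compounds incubated with pig liver esterase, cell culture medium or MCF-7 cell extracts; decomposition followed by HPLC with direct injection of the biological medium, no sample pretreatment; half-lives determined; hydrolysis metabolite identified by co-injection with authentic sample.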"}, "[3]": {"experiment": "Drug metabolism assessed as compound hydrolysis by measuring 2-(6-hydroxy-3-oxo-3H-xanthen-9-yl)-5-((1-((2R,4S,5R)-4-hydroxy-5-(hydroxymethyl)tetrahydrofuran-2-yl)-2-oxo-1,2-dihydropyrimidin-4-yl)carbamoyl)benzoic acid formation", "assay_type": "ADME", "in_short": "as §2"}, "[4]": {"experiment": "Drug localization in mitochondria of human MCF7 cells at 50 uM incubated for 24 hrs by MitoTracker red CMXRos staining based confocal fluorescence microscopy", "assay_type": "ADME", "conditions": "mcf7, 24 h", "in_short": "(§3)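 MCF-7 cells incubated 24 h at 37 °C with 50 μM fluorescein-labelled compound; mitochondria stained with 200 nM MitoTracker red CMXRos and nuclei with Hoechst 33342 (10 μg/mL final); cells washed twice with medium, then imaged by confocal microscopy (488 nm fluorescein, 561 nm MitoTracker, 760 nm Hoechst, 63×/1.4 oil objective); untreated cells as control.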"}, "esterase": {"tested_on": "esterase", "experiment": "Stability of compound assessed as pig liver esterase mediated hydrolysis by measuring half life at 50 uM by HPLC analysis", "assay_type": "ADME, Sus scrofa", "in_short": "as §2"}, "[5]": {"experiment": "Cytotoxicity against human MCF7 cells assessed as cell viability upto 50 uM measured after 72 hrs by MTT assay relative to control", "assay_type": "toxicity, cell-based", "conditions": "read-out: Activity", "in_short": "(§4)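 MCF-7 breast cancer cells exposed to test compounds at a range of concentrations (up to 100 μM) for 72 h; cell viability measured and expressed as percentage viability or cell death relative to untreated control.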"}, "[6]": {"experiment": "Drug localization in mitochondria of human MCF7 cells assessed as appearance of green and red overlapped superimposed images at 100 uM incubated for 24 hrs by MitoTracker red CMXRos staining based super-resolution confocal fluorescence microscopy", "assay_type": "ADME", "conditions": "mcf7, 24 h", "in_short": "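Living MCF-7 cells treated 24 h with 100 μM fluorescein-labelled compound, stained with 100 nM MitoTracker red CMXRos and Hoechst 33342 (10 μg/mL final), washed twice with medium; Airyscan super-resolution confocal imaging (488/561/405 nm, 63×); co-localization judged from overlapping green and red areas in superimposed images; untreated cells as control.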"}, "[7]": {"experiment": "Drug concentration in living human MCF7 cells at 50 uM incubated for 24 hrs by flow cytometry analysis", "assay_type": "ADME, cell-based", "conditions": "mcf7, 24 h", "in_short": "as §1"}, "[8]": {"experiment": "Stability of compound in MCF7 cell extract assessed as compound hydrolysis by measuring half life at 50 uM by HPLC analysis", "assay_type": "physicochemical", "conditions": "human", "in_short": "as §2"}, "[9]": {"experiment": "Drug accumulation in living human MCF7 cells at 25 uM incubated for 24 hrs by flow cytometry analysis", "assay_type": "ADME, cell-based", "conditions": "mcf7, 24 h", "in_short": "as §1"}, "[10]": {"experiment": "Drug concentration in living human MCF7 cells at 5 uM incubated for 24 hrs by flow cytometry analysis", "assay_type": "ADME, cell-based", "conditions": "mcf7, 24 h", "in_short": "as §1"}, "[11]": {"experiment": "Drug concentration in living human MCF7 cells at 25 uM incubated for 24 hrs by flow cytometry analysis", "assay_type": "ADME, cell-based", "conditions": "mcf7, 24 h", "in_short": "as §1"}, "[12]": {"experiment": "Cytotoxicity against human MCF7 cells assessed as cell viability at 100 uM measured after 72 hrs by MTT assay relative to control", "assay_type": "toxicity, cell-based", "conditions": "read-out: Activity", "in_short": "as §4"}, "[13]": {"experiment": "Drug localization in cytoplasm of human MCF7 cells at 50 uM incubated for 24 hrs by confocal fluorescence microscopy", "assay_type": "ADME, subcellular", "conditions": "mcf7, 24 h", "in_short": "as §3"}, "[14]": {"experiment": "Drug internalization in living human MCF7 cells at 10 uM incubated for 24 hrs by flow cytometry analysis", "assay_type": "ADME, cell-based", "conditions": "mcf7, 24 h", "in_short": "as §1"}, "[15]": {"experiment": "Drug internalization in living human MCF7 cells at 5 uM incubated for 24 hrs by flow cytometry analysis", "assay_type": "ADME, cell-based", "conditions": "mcf7, 24 h", "in_short": "as §1"}, "[16]": {"experiment": "Drug internalization in living human MCF7 cells at 50 uM incubated for 24 hrs by flow cytometry analysis", "assay_type": "ADME, cell-based", "conditions": "mcf7, 24 h", "in_short": "as §1"}, "MCF7 [17]": {"tested_on": "MCF7", "experiment": "Cytotoxicity against human MCF7 cells assessed as cell death at 50 uM measured after 72 hrs by MTT assay relative to control", "assay_type": "toxicity, cell-based", "conditions": "mcf7, 72 h", "in_short": "as §4"}, "MCF7 [18]": {"tested_on": "MCF7", "experiment": "Cytotoxicity against human MCF7 cells assessed as cell death at 10 uM measured after 72 hrs by MTT assay relative to control", "assay_type": "toxicity, cell-based", "conditions": "mcf7, 72 h", "in_short": "as §4"}, "[19]": {"experiment": "Stability of compound in culture media assessed as compound hydrolysis at 50 uM by HPLC analysis", "assay_type": "physicochemical", "in_short": "as §2"}}, "data": [{"smiles": "O=C(CCCCCCCCC[P+](c1ccccc1)(c1ccccc1)c1ccccc1)OC[C@H]1O[C@@H](n2ccc(NC(=O)c3ccc(-c4c5ccc(=O)cc-5oc5cc(O)ccc45)c(C(=O)O)c3)nc2=O)C[C@@H]1O.O=C([O-])C(F)(F)F", "values": [{"measurement": "Drug uptake", "setting": "[1]", "result": 24, "unit": "%"}, {"measurement": "half-life at 50 µM", "setting": "[2]", "result": "> 17.8", "unit": "h"}, {"measurement": "Drug metabolism", "setting": "[3]", "result": "Metabolite_Detected"}, {"measurement": "Drug uptake", "setting": "[4]", "result": "Active"}, {"measurement": "half-life at 50 µM", "setting": "esterase", "result": "< 0.25", "unit": "h"}, {"measurement": "viability at 72 h, up to 50 µM", "setting": "[5]", "result": 84, "unit": "%"}, {"measurement": "Drug uptake", "setting": "[6]", "result": "Active"}, {"measurement": "Drug uptake", "setting": "[7]", "result": 100, "unit": "%"}, {"measurement": "half-life at 50 µM", "setting": "[8]", "result": "> 8.4", "unit": "h"}, {"measurement": "Drug uptake", "setting": "[9]", "result": 96, "unit": "%"}, {"measurement": "Drug uptake", "setting": "[10]", "result": 3, "unit": "%"}, {"measurement": "Drug uptake", "setting": "[11]", "result": 96, "unit": "%"}, {"measurement": "viability at 72 h, 100 µM", "setting": "[12]", "result": 60, "unit": "%"}]}, {"smiles": "Nc1ccn([C@H]2C[C@H](O)[C@@H](COC(=O)CCCCCCCCC[P+](c3ccccc3)(c3ccccc3)c3ccccc3)O2)c(=O)n1.O=C(O)C(F)(F)F.O=C([O-])C(F)(F)F", "values": [{"measurement": "half-life at 50 µM", "setting": "[2]", "result": "> 17.8", "unit": "h"}, {"measurement": "half-life at 50 µM", "setting": "esterase", "result": "< 0.25", "unit": "h"}, {"measurement": "half-life at 50 µM", "setting": "[8]", "result": "> 8.4", "unit": "h"}]}, {"smiles": "O=C(Nc1ccn([C@H]2C[C@H](O)[C@@H](CO)O2)c(=O)n1)c1ccc(-c2c3ccc(=O)cc-3oc3cc(O)ccc23)c(C(=O)O)c1", "values": [{"measurement": "Drug uptake", "setting": "[13]", "result": "Active"}, {"measurement": "Drug uptake", "setting": "[1]", "result": 12, "unit": "%"}, {"measurement": "Drug uptake", "setting": "[4]", "result": "Not Active"}, {"measurement": "Drug uptake", "setting": "[7]", "result": 87, "unit": "%"}, {"measurement": "Drug uptake", "setting": "[9]", "result": 62, "unit": "%"}, {"measurement": "Drug uptake", "setting": "[10]", "result": 2, "unit": "%"}, {"measurement": "Drug uptake", "setting": "[11]", "result": 62, "unit": "%"}]}, {"smiles": "O=C(CC[P+](c1ccccc1)(c1ccccc1)c1ccccc1)OC[C@H]1O[C@@H](n2ccc(NC(=O)c3ccc(-c4c5ccc(=O)cc-5oc5cc(O)ccc45)c(C(=O)O)c3)nc2=O)C[C@@H]1O.O=C([O-])C(F)(F)F", "values": [{"measurement": "Drug uptake", "setting": "[13]", "result": "Active"}, {"measurement": "Drug uptake", "setting": "[1]", "result": 61, "unit": "%"}, {"measurement": "Drug uptake", "setting": "[4]", "result": "Active"}, {"measurement": "Drug uptake", "setting": "[14]", "result": 61, "unit": "%"}, {"measurement": "Drug uptake", "setting": "[7]", "result": 99, "unit": "%"}, {"measurement": "Drug uptake", "setting": "[9]", "result": "> 95", "unit": "%"}, {"measurement": "Drug uptake", "setting": "[15]", "result": 27, "unit": "%"}, {"measurement": "Drug uptake", "setting": "[10]", "result": 27, "unit": "%"}, {"measurement": "Drug uptake", "setting": "[11]", "result": 96, "unit": "%"}]}, {"smiles": "O=C(CCCCC[P+](c1ccccc1)(c1ccccc1)c1ccccc1)OC[C@H]1O[C@@H](n2ccc(NC(=O)c3ccc(-c4c5ccc(=O)cc-5oc5cc(O)ccc45)c(C(=O)O)c3)nc2=O)C[C@@H]1O.O=C([O-])C(F)(F)F", "values": [{"measurement": "Drug uptake", "setting": "[16]", "result": 17, "unit": "%"}, {"measurement": "Drug uptake", "setting": "[1]", "result": 0.8, "unit": "%"}, {"measurement": "Activity", "setting": "MCF7 [17]", "result": 44, "unit": "%"}, {"measurement": "Drug uptake", "setting": "[7]", "result": 17, "unit": "%"}, {"measurement": "Drug uptake", "setting": "[10]", "result": 0.4, "unit": "%"}, {"measurement": "Activity", "setting": "MCF7 [18]", "result": 61, "unit": "%"}, {"measurement": "Drug uptake", "setting": "[11]", "result": 3, "unit": "%"}]}, {"smiles": "Nc1ccn([C@H]2C[C@H](O)[C@@H](COC(=O)CC[P+](c3ccccc3)(c3ccccc3)c3ccccc3)O2)c(=O)n1.O=C(O)C(F)(F)F.O=C([O-])C(F)(F)F", "values": [{"measurement": "Stability", "setting": "[19]", "result": "Unstable"}, {"measurement": "half-life at 50 µM", "setting": "esterase", "result": "< 0.25", "unit": "h"}, {"measurement": "half-life at 50 µM", "setting": "[8]", "result": "> 8.4", "unit": "h"}]}, {"smiles": "Nc1ccn([C@H]2C[C@H](O)[C@@H](COC(=O)CCCCC[P+](c3ccccc3)(c3ccccc3)c3ccccc3)O2)c(=O)n1.O=C(O)C(F)(F)F.O=C([O-])C(F)(F)F", "values": [{"measurement": "half-life at 50 µM", "setting": "[2]", "result": "> 17.8", "unit": "h"}, {"measurement": "half-life at 50 µM", "setting": "esterase", "result": "< 0.25", "unit": "h"}, {"measurement": "half-life at 50 µM", "setting": "[8]", "result": "> 8.4", "unit": "h"}]}]}
